Assay results as given in ChEMBL document CHEMBL4689842, “EUbOPEN Chemogenomics Library wave 1” (2021).

Test system: HEK-293T
Experiment: Multiplex assay against HEK293T;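 as to Population Tubulin-Different-Phenotype (%): share of the cells with healthy nuclei that show this phenotype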
Format: toxicity, cell-based
Settings: human
Summary of the method: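 Tubulin, mitochondrial-mass and membrane-permeability phenotypes are per cents of healthy-nucleus cells. Cells were gated by CellPathfinder machine learning into Hoechst high-intensity objects or normal cells, normal cells into healthy, pyknosed or fragmented nuclei, and pyknosed cells into mitotic or apoptotic. Before that, live cells stained at seeding with Hoechst33342, BioTracker Green Microtubule Cytoskeleton Dye, MitoTracker Red and Annexin V Alexa Fluor 680 were imaged on a CQ1 microscope at 37°C and 5% CO2 after compound addition.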

[1] = 12 h, 1 µM, compound concentration 1 uM, replicate 1
[2] = 12 h, 1 µM, compound concentration 1 uM, replicate 2
[3] = 12 h, 10 µM, compound concentration 10 uM, replicate 1
[4] = 12 h, 10 µM, compound concentration 10 uM, replicate 2
[5] = 24 h, 1 µM, compound concentration 1 uM, replicate 1
[6] = 24 h, 1 µM, compound concentration 1 uM, replicate 2
[7] = 24 h, 10 µM, compound concentration 10 uM, replicate 1
[8] = 24 h, 10 µM, compound concentration 10 uM, replicate 2
[9] = 48 h, 1 µM, compound concentration 1 uM, replicate 1
[10] = 48 h, 1 µM, compound concentration 1 uM, replicate 2
[11] = 48 h, 10 µM, compound concentration 10 uM, replicate 1
[12] = 48 h, 10 µM, compound concentration 10 uM, replicate 2

## O=C(Nc1cccnn1)N1CCC(=Cc2cccc(Oc3ccc(C(F)(F)F)cn3)c2)CC1
[1]
  Population Apoptotic (%): 22%
  Population Fragmented Nuclei (%): 20%
  Population Healthy Nuclei (%): 46%
  Population Hoechst High Intensity Objects (%): 16%
  Population Membrane Permeable-Phenotype (%): 10%
  Population Mitochondria Different-Phenotype (%): 17%
  Population Mitotic Cells (%): 77%
  Population Normal (%): 83%
  Population Pyknosed Nuclei (%): 33%
  Population Tubulin-Different-Phenotype (%): 29%
  Total Cell Count: 578
[2]
  Population Apoptotic (%): 17%
  Population Fragmented Nuclei (%): 5%
  Population Healthy Nuclei (%): 83%
  Population Hoechst High Intensity Objects (%): 9%
  Population Membrane Permeable-Phenotype (%): 7%
  Population Mitochondria Different-Phenotype (%): 30%
  Population Mitotic Cells (%): 82%
  Population Normal (%): 90%
  Population Pyknosed Nuclei (%): 11%
  Population Tubulin-Different-Phenotype (%): 62%
  Total Cell Count: 1415
[3]
  Population Apoptotic (%): 30%
  Population Fragmented Nuclei (%): 13%
  Population Healthy Nuclei (%): 67%
  Population Hoechst High Intensity Objects (%): 9%
  Population Membrane Permeable-Phenotype (%): 3%
  Population Mitochondria Different-Phenotype (%): 4%
  Population Mitotic Cells (%): 69%
  Population Normal (%): 90%
  Population Pyknosed Nuclei (%): 18%
  Population Tubulin-Different-Phenotype (%): 5%
  Total Cell Count: 619
[4]
  Population Apoptotic (%): 8%
  Population Fragmented Nuclei (%): 7%
  Population Healthy Nuclei (%): 88%
  Population Hoechst High Intensity Objects (%): 1%
  Population Membrane Permeable-Phenotype (%): 1%
  Population Mitochondria Different-Phenotype (%): 12%
  Population Mitotic Cells (%): 91%
  Population Normal (%): 98%
  Population Pyknosed Nuclei (%): 4%
  Population Tubulin-Different-Phenotype (%): 6%
  Total Cell Count: 1821
[5]
  Population Apoptotic (%): 31%
  Population Fragmented Nuclei (%): 16%
  Population Healthy Nuclei (%): 56%
  Population Hoechst High Intensity Objects (%): 15%
  Population Membrane Permeable-Phenotype (%): 12%
  Population Mitochondria Different-Phenotype (%): 19%
  Population Mitotic Cells (%): 68%
  Population Normal (%): 84%
  Population Pyknosed Nuclei (%): 27%
  Population Tubulin-Different-Phenotype (%): 54%
  Total Cell Count: 519
[6]
  Population Apoptotic (%): 8%
  Population Fragmented Nuclei (%): 6%
  Population Healthy Nuclei (%): 83%
  Population Hoechst High Intensity Objects (%): 10%
  Population Membrane Permeable-Phenotype (%): 10%
  Population Mitochondria Different-Phenotype (%): 30%
  Population Mitotic Cells (%): 91%
  Population Normal (%): 89%
  Population Pyknosed Nuclei (%): 10%
  Population Tubulin-Different-Phenotype (%): 82%
  Total Cell Count: 1537
[7]
  Population Apoptotic (%): 17%
  Population Fragmented Nuclei (%): 9%
  Population Healthy Nuclei (%): 83%
  Population Hoechst High Intensity Objects (%): 4%
  Population Membrane Permeable-Phenotype (%): 8%
  Population Mitochondria Different-Phenotype (%): 2%
  Population Mitotic Cells (%): 82%
  Population Normal (%): 95%
  Population Pyknosed Nuclei (%): 7%
  Population Tubulin-Different-Phenotype (%): 5%
  Total Cell Count: 783
[8]
  Population Apoptotic (%): 2%
  Population Fragmented Nuclei (%): 22%
  Population Healthy Nuclei (%): 74%
  Population Hoechst High Intensity Objects (%): 3%
  Population Membrane Permeable-Phenotype (%): 3%
  Population Mitotic Cells (%): 97%
  Population Normal (%): 96%
  Population Pyknosed Nuclei (%): 2%
  Population Tubulin-Different-Phenotype (%): 8%
  Total Cell Count: 3029

## O=C(Nc1ccc(Cl)cc1)Nc1cccc(-c2cccc(N3CCCC3)n2)c1
[1]
  Population Apoptotic (%): 51%
  Population Fragmented Nuclei (%): 10%
  Population Hoechst High Intensity Objects (%): 12%
  Population Membrane Permeable-Phenotype (%): 2%
  Population Mitochondria Different-Phenotype (%): 63%
  Population Mitotic Cells (%): 48%
  Population Normal (%): 87%
  Population Pyknosed Nuclei (%): 45%
  Population Tubulin-Different-Phenotype (%): 46%
[2]
  Population Apoptotic (%): 17%
  Population Fragmented Nuclei (%): 5%
  Population Healthy Nuclei (%): 43%
  Population Hoechst High Intensity Objects (%): 5%
  Population Membrane Permeable-Phenotype (%): 16%
  Population Mitochondria Different-Phenotype (%): 6%
  Population Mitotic Cells (%): 82%
  Population Normal (%): 94%
  Population Pyknosed Nuclei (%): 51%
  Population Tubulin-Different-Phenotype (%): 17%
[3]
  Population Apoptotic (%): 85%
  Population Fragmented Nuclei (%): 31%
  Population Healthy Nuclei (%): 2%
  Population Hoechst High Intensity Objects (%): 32%
  Population Membrane Permeable-Phenotype (%): 66%
  Population Mitochondria Different-Phenotype (%): 0%
  Population Mitotic Cells (%): 14%
  Population Normal (%): 68%
  Population Pyknosed Nuclei (%): 65%
  Population Tubulin-Different-Phenotype (%): 33%
[4]
  Population Apoptotic (%): 46%
  Population Fragmented Nuclei (%): 7%
  Population Healthy Nuclei (%): 14%
  Population Hoechst High Intensity Objects (%): 9%
  Population Membrane Permeable-Phenotype (%): 70%
  Population Mitochondria Different-Phenotype (%): 10%
  Population Mitotic Cells (%): 53%
  Population Normal (%): 90%
  Population Pyknosed Nuclei (%): 78%
  Population Tubulin-Different-Phenotype (%): 60%
[5]
  Population Apoptotic (%): 49%
  Population Fragmented Nuclei (%): 9%
  Population Healthy Nuclei (%): 47%
  Population Hoechst High Intensity Objects (%): 11%
  Population Membrane Permeable-Phenotype (%): 9%
  Population Mitochondria Different-Phenotype (%): 38%
  Population Mitotic Cells (%): 50%
  Population Normal (%): 88%
  Population Pyknosed Nuclei (%): 43%
  Population Tubulin-Different-Phenotype (%): 37%
[6]
  Population Apoptotic (%): 9%
  Population Fragmented Nuclei (%): 8%
  Population Healthy Nuclei (%): 60%
  Population Hoechst High Intensity Objects (%): 3%
  Population Membrane Permeable-Phenotype (%): 24%
  Population Mitochondria Different-Phenotype (%): 2%
  Population Mitotic Cells (%): 90%
  Population Normal (%): 96%
  Population Pyknosed Nuclei (%): 30%
  Population Tubulin-Different-Phenotype (%): 28%
[7]
  Population Apoptotic (%): 85%
  Population Fragmented Nuclei (%): 43%
  Population Healthy Nuclei (%): 6%
  Population Hoechst High Intensity Objects (%): 45%
  Population Membrane Permeable-Phenotype (%): 0%
  Population Mitochondria Different-Phenotype (%): 50%
  Population Mitotic Cells (%): 14%
  Population Normal (%): 54%
  Population Pyknosed Nuclei (%): 50%
  Population Tubulin-Different-Phenotype (%): 66%
[8]
  Population Apoptotic (%): 56%
  Population Fragmented Nuclei (%): 8%
  Population Healthy Nuclei (%): 14%
  Population Hoechst High Intensity Objects (%): 30%
  Population Membrane Permeable-Phenotype (%): 43%
  Population Mitochondria Different-Phenotype (%): 12%
  Population Mitotic Cells (%): 43%
  Population Normal (%): 69%
  Population Pyknosed Nuclei (%): 76%
  Population Tubulin-Different-Phenotype (%): 56%
[9]
  Population Apoptotic (%): 47%
  Population Fragmented Nuclei (%): 11%
  Population Healthy Nuclei (%): 57%
  Population Hoechst High Intensity Objects (%): 9%
  Population Membrane Permeable-Phenotype (%): 5%
  Population Mitochondria Different-Phenotype (%): 14%
  Population Mitotic Cells (%): 52%
  Population Normal (%): 90%
  Population Pyknosed Nuclei (%): 30%
  Population Tubulin-Different-Phenotype (%): 38%
[10]
  Population Apoptotic (%): 7%
  Population Fragmented Nuclei (%): 5%
  Population Healthy Nuclei (%): 82%
  Population Hoechst High Intensity Objects (%): 2%
  Population Membrane Permeable-Phenotype (%): 26%
  Population Mitochondria Different-Phenotype (%): 0%
  Population Mitotic Cells (%): 92%
  Population Normal (%): 97%
  Population Pyknosed Nuclei (%): 11%
  Population Tubulin-Different-Phenotype (%): 19%
[11]
  Population Apoptotic (%): 80%
  Population Fragmented Nuclei (%): 61%
  Population Healthy Nuclei (%): 7%
  Population Hoechst High Intensity Objects (%): 40%
  Population Membrane Permeable-Phenotype (%): 25%
  Population Mitochondria Different-Phenotype (%): 50%
  Population Mitotic Cells (%): 19%
  Population Normal (%): 59%
  Population Pyknosed Nuclei (%): 30%
  Population Tubulin-Different-Phenotype (%): 87%
[12]
  Population Apoptotic (%): 52%
  Population Fragmented Nuclei (%): 22%
  Population Healthy Nuclei (%): 22%
  Population Hoechst High Intensity Objects (%): 26%
  Population Membrane Permeable-Phenotype (%): 72%
  Population Mitochondria Different-Phenotype (%): 6%
  Population Mitotic Cells (%): 47%
  Population Normal (%): 73%
  Population Pyknosed Nuclei (%): 54%
  Population Tubulin-Different-Phenotype (%): 79%
